The results in this text go back to ChEMBL document CHEMBL1124311, “Synthesis and antiallergy activity of 4-(diarylhydroxymethyl)-1-[3-(aryloxy)propyl]piperidines and structurally related compounds” (J Med Chem, 1989).

The test system of assay [1] is Rattus norvegicus. Description: Oral antiallergy activity in the passive foot anaphylaxis (PFA) model of rat, at a dose of 1.0 (mg/kg); not significantly different from negative control group. The format is functional, organism-based.
Assay [2] concerns Rattus norvegicus. Description: Oral antiallergy activity in the passive foot anaphylaxis (PFA) model of rat, at a dose of 10 (mg/kg); Activity equal to positive control group. Type of assay: functional, organism-based.
For assay [3], the system named is Rattus norvegicus. Nature of the assay: Oral antiallergy activity in the passive foot anaphylaxis (PFA) model of rat, at a dose of 3.16 (mg/kg); Activity between positive and negative control groups. Type of assay: functional, organism-based.
The test system of assay [4] is Rattus norvegicus. Description: Oral antiallergy activity in the passive foot anaphylaxis (PFA) model of rat, at a dose of 10 (mg/kg); Activity greater than positive control group. The format is functional, organism-based.
In assay [5] the test system is Rattus norvegicus. Description: Oral antiallergy activity in the passive foot anaphylaxis (PFA) model of rat, at a dose of 3.16 (mg/kg); Activity equal to positive control group. The format is functional, organism-based.
For assay [6], the system named is Rattus norvegicus. Nature of the assay: Oral antiallergy activity in the passive foot anaphylaxis (PFA) model of rat, at a dose of 10 (mg/kg); Activity between positive and negative control groups. Type of assay: functional, organism-based.
Assay [7] is filed under the species Cavia porcellus. Nature of the assay: Oral antiallergy activity in the guinea pig anaphylaxis (GPA) model, at a pretreatment time of 1 h. Type of assay: functional. Particulars: read-out: PD50. Summed up: (§1)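 Fasted, sensitized Dunkin-Hartley guinea pigs, randomized into control (N = 8) and test (N = 4) groups, dosed by gavage at 10 mL/kg in 0.5% Tween 80 in water; theophylline 100 mg/kg po as reference. At the stated pretreatment time, each animal was exposed to aerosolized 1% (w/v) egg albumin at 10 L air/min for up to 5 min. Protection meant no collapse within 5 min. PD50 was calculated by Litchfield–Wilcoxon.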

The species named for assay [8] is Cavia porcellus. Description: Oral antiallergy activity in the guinea pig anaphylaxis (GPA) model, at a pretreatment time of 24 h. Type of assay: functional. Particulars: read-out: PD50. Summed up: as §1
For assay [9], the target named is Histamine H1 receptor (Cavia porcellus, UniProt P31389). Nature of the assay: Inhibitory activity against Tritiated [3H]- mepyramine binding to histamine H1 receptor in guinea pig cerebral cortex. The format is tissue-based. Summed up: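 Guinea pig (Dunkin-Hartley) cerebral cortex homogenized in cold 50 mM Na-K phosphate pH 7.5, centrifuged at 48000g three times, resuspended 30 mL buffer/g tissue. Six concentrations (1e-5 to 1e-10 M) run in triplicate. IC50 derived by regression of logit % control binding vs log concentration.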
Sequence of Histamine H1 receptor (P31389 whole entry): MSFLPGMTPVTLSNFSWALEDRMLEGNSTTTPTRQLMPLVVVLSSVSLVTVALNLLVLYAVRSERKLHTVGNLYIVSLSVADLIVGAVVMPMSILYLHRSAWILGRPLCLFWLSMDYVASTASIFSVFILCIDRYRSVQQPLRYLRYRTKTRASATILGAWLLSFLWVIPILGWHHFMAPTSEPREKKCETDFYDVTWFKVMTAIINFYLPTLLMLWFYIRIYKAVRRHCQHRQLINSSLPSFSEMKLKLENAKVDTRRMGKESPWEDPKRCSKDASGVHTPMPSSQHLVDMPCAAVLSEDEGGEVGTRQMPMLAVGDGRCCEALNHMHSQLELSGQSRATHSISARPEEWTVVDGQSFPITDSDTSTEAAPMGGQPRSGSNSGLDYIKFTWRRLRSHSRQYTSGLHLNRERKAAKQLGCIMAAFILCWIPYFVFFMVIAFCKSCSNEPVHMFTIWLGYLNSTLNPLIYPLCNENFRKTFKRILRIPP

For assay [10], the species on record is Cavia porcellus. Nature of the assay: Oral antiallergy activity in the guinea pig anaphylaxis (GPA) model of, at a pretreatment time of 5 h. Type of assay: functional. Particulars: read-out: PD50. Summed up: as §1
The test system of assay [11] is Rattus norvegicus. Description: Oral antiallergy activity in the passive foot anaphylaxis (PFA) model of rat, at a dose of 1.0 (mg/kg); Activity between positive and negative control groups. Type of assay: functional, organism-based.
Assay [12] has as its system Rattus norvegicus. Description: Oral antiallergy activity in the passive foot anaphylaxis (PFA) model of rat, at a dose of 0.5 (mg/kg); not significantly different from negative control group. The format is functional, organism-based.
For assay [13], the system named is Rattus norvegicus. Description: Oral antiallergy activity in the passive foot anaphylaxis (PFA) model of rat, at a dose of 3.16 (mg/kg); Activity greater than positive control group. The format is functional, organism-based.
Assay [14] has as its system Rattus norvegicus. Nature of the assay: Oral antiallergy activity in the passive foot anaphylaxis (PFA) model of rat, at a dose of 3.16 (mg/kg); not significantly different from negative control group. The format is functional, organism-based.
The subject of assay [15] is Rattus norvegicus. Nature of the assay: Oral antiallergy activity in the passive foot anaphylaxis (PFA) model of rat, at a dose of 0.5 (mg/kg); Activity between positive and negative control groups. Type of assay: functional, organism-based.

Active and inactive are the calls of the source. The rule behind the calls is not given here.

Turning to `CCc1ccc(OCCCN2CCC(C(O)(c3ccc(F)cc3)c3ccc(F)cc3)CC2)cc1`, the PFA result in [1] was “Activity between positive and negative control groups”; in assay [2], “Activity between positive and negative control groups”; in assay [3], “Activity between positive and negative control groups”.
In the case of `CCC(=O)c1ccc(OCCCN2CCC(C(O)(c3ccc(F)cc3)c3ccc(F)cc3)CC2)cc1`, the PFA result in assay [1], in assay [4] and in assay [5] was “Activity equal to positive control group” each time.
As for `CCOC(=O)c1ccccc1OCCCN1CCC(C(O)(c2ccc(F)cc2)c2ccc(F)cc2)CC1`, the PFA result in assay [1] is “Activity between positive and negative control groups”; in assay [6], “Activity between positive and negative control groups”; in assay [3], “Activity between positive and negative control groups”.
`COc1cc(C(C)=O)ccc1OCCCN1CCC(C(O)(c2ccc(F)cc2)c2ccc(F)cc2)CC1`: the ED50 in [7] is 1.78 mg/kg; in assay [8], 0.78 mg/kg; in assay [10] it was 0.18 mg/kg. In assay [9], the IC50 turned out to be 0.008 µM. In addition, the PFA result in [1] was “inactive”. Besides, the PFA entry in [4] and in assay [5] was “Active” each time.
With `NC(=O)c1ccc(OCCCN2CCC(C(O)(c3ccc(F)cc3)c3ccc(F)cc3)CC2)cc1`, the PFA result in assay [11] is “Activity between positive and negative control groups”; in assay [4], “Activity between positive and negative control groups”; in assay [12], “Activity between positive and negative control groups”; in [3], “Activity between positive and negative control groups”.
On to `COC(=O)c1ccc(OCCCN2CCC(C(O)(c3ccc(F)cc3)c3ccc(F)cc3)CC2)cc1`, for which the ED50 in assay [7] came to 0.72 mg/kg; in assay [8], 2.04 mg/kg; in [10] it was 0.32 mg/kg. This compound gave an IC50 in [9] of 0.063 µM. Moreover, the PFA result in assay [11] is “Weak activity”. In addition, the PFA entry in assay [12] was “inactive”. Further, the PFA result in assay [13] was “Active”.
On to `O=C(O)Cc1ccc(OCCCN2CCC(C(O)(c3ccc(F)cc3)c3ccc(F)cc3)CC2)cc1`, for which the PFA result in [1] is “Activity between positive and negative control groups”; in assay [2], “Activity between positive and negative control groups”; in assay [3], “Activity between positive and negative control groups”.
Take `OC(c1ccc(F)cc1)(c1ccc(F)cc1)C1CCN(CCCOc2ccccc2)CC1`: the PFA entry in assay [5] was “Activity equal to positive control group”.
Turning to `CN(C)C(=O)c1ccc(OCCCN2CCC(C(O)(c3ccc(F)cc3)c3ccc(F)cc3)CC2)cc1`, the PFA result is “Activity between positive and negative control groups” in [1]; “Activity between positive and negative control groups” in assay [4]; “Activity between positive and negative control groups” in assay [3].
As for `Nc1ccc(OCCCN2CCC(C(O)(c3ccc(F)cc3)c3ccc(F)cc3)CC2)cc1`, the PFA entry in [1] is “Activity between positive and negative control groups”; in assay [4] it was “Activity between positive and negative control groups”; in [3], “Activity between positive and negative control groups”.
For the compound `CC(C)C(=O)c1ccc(OCCCN2CCC(C(O)(c3ccc(F)cc3)c3ccc(F)cc3)CC2)cc1`, the PFA entry in assay [4] and in assay [14] was “Activity greater than positive control group” throughout.
As to `CC(=O)Nc1ccc(OCCCN2CCC(C(O)(c3ccc(F)cc3)c3ccc(F)cc3)CC2)cc1`, the PFA entry in assay [1], in [4] and in [5] was “Activity equal to positive control group” each time.
With `CC(C)(C)C(=O)c1ccc(OCCCN2CCC(C(O)(c3ccc(F)cc3)c3ccc(F)cc3)CC2)cc1`, the PFA result in assay [2] and in [14] was “Activity equal to positive control group” each time.
As for `COc1cc(C(C)=O)ccc1OCCCN1CCC(C(O)(c2ccccc2)c2ccccc2)CC1`, the ED50 was 0.57 mg/kg in assay [7], 1.4 mg/kg in assay [8] and 0.35 mg/kg in assay [10]. In assay [9], this compound displayed an IC50 of 0.042 µM. Further, the PFA result in assay [1] was “inactive”. The PFA entry in assay [4] and in assay [5] was “Active” each time.
As for `CCNCCc1ccc(CN(CC)c2cc(OC)ccc2[C@@H]2CCc3cc(O)ccc3C2)cc1`, the PFA entry in assay [1] was “Activity between positive and negative control groups”; in [3], “Activity between positive and negative control groups”.
On to `COc1cc(C(C)=O)ccc1OCCCN1CCC(=C(c2ccccc2)c2ccccc2)CC1`, for which the PFA entry in [5] is reported as “Activity equal to positive control group”.
Consider `O=C(O)CCc1ccc(OCCCN2CCC(C(O)(c3ccc(F)cc3)c3ccc(F)cc3)CC2)cc1`, for which the PFA entry is “Activity between positive and negative control groups” in assay [11]; “Activity between positive and negative control groups” in [4]; “Activity between positive and negative control groups” in assay [12]; “Activity between positive and negative control groups” in assay [5].
Take `CC(=O)Cc1ccc(OCCCN2CCC(C(O)(c3ccc(F)cc3)c3ccc(F)cc3)CC2)cc1`: the PFA result in [4] and in [14] was “Activity greater than positive control group” each time.
With `CNC(=O)Nc1ccc(OCCCN2CCC(C(O)(c3ccc(F)cc3)c3ccc(F)cc3)CC2)cc1`, the PFA result in assay [2] and in assay [14] was “Activity equal to positive control group” throughout.
As for `CC(=O)c1ccc(OCCCN2CCC(C(O)(c3ccc(F)cc3)c3ccc(F)cc3)CC2)cc1`, the PFA entry in assay [1], in assay [4] and in assay [5] was “Activity equal to positive control group” in each case.
Turning to `Cc1cccc(OCCCN2CCC(C(O)(c3ccc(F)cc3)c3ccc(F)cc3)CC2)c1`, the PFA entry in assay [1] is “Activity between positive and negative control groups”; in assay [6], “Activity between positive and negative control groups”; in assay [3], “Activity between positive and negative control groups”.
In the case of `COc1cc(C(C)=O)ccc1OCCCCN1CCC(C(O)(c2ccc(F)cc2)c2ccc(F)cc2)CC1`, the PFA result in assay [5] is given as “Activity equal to positive control group”.
Consider `COc1ccccc1OCCCN1CCC(C(O)(c2ccc(F)cc2)c2ccc(F)cc2)CC1`, for which the PFA entry in assay [11] is “Activity between positive and negative control groups”; in assay [3] it was “Activity between positive and negative control groups”.
For the compound `CC(C)Oc1ccccc1OCCCN1CCC(C(O)(c2ccc(F)cc2)c2ccc(F)cc2)CC1`, the PFA entry in [11] is “Activity between positive and negative control groups”; in assay [3], “Activity between positive and negative control groups”.
Regarding `CCOC(=O)c1ccc(OCCCN2CCC(C(O)(c3ccc(F)cc3)c3ccc(F)cc3)CC2)cc1.Cl`, the ED50 in assay [7] worked out at 1 mg/kg; in assay [8], 0.37 mg/kg; in [10] it was 0.44 mg/kg. In [9], the IC50 is 0.956 µM. Further, the PFA entry in assay [11] and in [15] was “Weak activity” throughout. In addition, the PFA entry in assay [13] was “Active”.
`CCOC(=O)Nc1ccc(OCCCN2CCC(C(O)(c3ccc(F)cc3)c3ccc(F)cc3)CC2)cc1`: the PFA result in assay [1], in assay [4] and in assay [5] was “Activity equal to positive control group” in each case.
For the compound `COc1ccc(OCCCN2CCC(C(O)(c3ccc(F)cc3)c3ccc(F)cc3)CC2)cc1`, the PFA entry in [2] and in [14] was “Activity equal to positive control group” in each case.
With `COC(=O)CCc1ccc(OCCCN2CCC(C(O)(c3ccc(F)cc3)c3ccc(F)cc3)CC2)cc1`, the PFA result in [11] was “Activity between positive and negative control groups”; in [4], “Activity between positive and negative control groups”; in [12] it was “Activity between positive and negative control groups”; in assay [3] it was “Activity between positive and negative control groups”.
As to `COc1cc(C(C)=O)ccc1OCCCN1CCC(C(O)(c2ccccc2)c2ccc(F)cc2)CC1` (stereo not given), the PFA entry in assay [5] is “Activity equal to positive control group”.
